Experimental findings from ChEMBL document CHEMBL4130379, “Design, synthesis and bioevaluation of antitubulin agents carrying diaryl-5,5-fused-heterocycle scaffold” (Eur J Med Chem, 2017) are described below.

One assay relates to A549. Briefly: Antiproliferative activity against human A549 cells after 72 hrs by MTT assay. In kind it is functional, cell-based. The following applies: A549, 72 h. The gist of the method: (§1)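 MTT assay on human SGC-7901 gastric adenocarcinoma, A549 lung adenocarcinoma and HT-1080 fibrosarcoma cells. The read-out was the half maximal inhibitory concentration (IC50). SMART and ABI were run in parallel as positive controls.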
On the technique in general: Tetrazolium assays rely on reduction of a dye to a coloured formazan, in cell work by metabolically active cells.

The subject of assay [1] is SGC-7901. Briefly: Antiproliferative activity against human SGC7901 cells after 72 hrs by MTT assay. It counts as functional, cell-based. The following applies: SGC-7901, 72 h. The gist of the method: as §1
Another assay has as its system HT-1080. Briefly: Antiproliferative activity against human HT1080 cells after 72 hrs by MTT assay. It counts as functional, cell-based. The following applies: HT-1080, 72 h. In short, it runs like this:
as §1

The species entered for another assay is Homo sapiens. Briefly: Induction of cytoplasmic microtubule network disassembly in human SGC7901 cells at 2 times antiproliferative IC50 after 48 hrs by DAPI staining-based immunofluorescence microscopic method. It counts as cell-based.
Assay [2] has as its system SGC-7901. Briefly: Cell cycle arrest in human SGC7901 cells assessed as accumulation at G2/M phase at 0.044 uM by propidium iodide staining-based flow cytometry. In kind it is functional. The note with it: TDE = time-dependent effect. The gist of the method: (§2)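 Time-course study in SGC-7901 cells treated with test agent. Cell cycle distribution (sub-G1, G0/G1, S, G2/M) and polyploidy were analysed by flow cytometry at successive time points.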

For assay [3], the system named is SGC-7901. Briefly: Cell cycle arrest in human SGC7901 cells assessed as accumulation at sub-G1 phase at 0.044 uM after 6 to 72 hrs by propidium iodide staining-based flow cytometry. In kind it is functional. In short, it runs like this:
as §2
In general terms: Flow cytometry measures light scatter and fluorescence of single cells or particles in a stream.

Assay [4] relates to SGC-7901. Briefly: Cell cycle arrest in human SGC7901 cells assessed as decrease in cell levels at G0/G1 phase at 0.044 uM after 6 to 72 hrs by propidium iodide staining-based flow cytometry. In kind it is functional. The gist of the method: as §2
The subject of assay [5] is SGC-7901. Briefly: Cell cycle arrest in human SGC7901 cells assessed as decrease in cell levels at S phase at 0.044 uM after 6 to 72 hrs by propidium iodide staining-based flow cytometry. In kind it is functional. In short, it runs like this: as §2
The test system of assay [6] is SGC-7901. Briefly: Cell cycle arrest in human SGC7901 cells assessed as induction of polyploidy at S phase at 0.044 uM after 24 hrs by propidium iodide staining-based flow cytometry. It counts as functional. The gist of the method: as §2
The nature of assay [7]: Inhibition of porcine brain tubulin polymerization preincubated for 1 min followed by GTP addition measured at 1 min intervals for 90 mins by spectrophotometric method.
The species named for the next assay is Sus scrofa. The description is as above.

Calls of active or inactive are those of the source. No cut-off for these calls is given here.

Take `COc1ccc(-c2nn3c(-c4cc(OC)c(OC)c(OC)c4)nnc3s2)cc1[N+](=O)[O-]`: the values for the IC50 in the assay with A549, in the assay on SGC-7901 [1] and with HT-1080 were 26.5 µM, 23.2 µM and 30.2 µM, respectively.
As for `COc1cc(-c2n[nH]c3cc(-c4ccc(Cl)cc4)nn23)cc(OC)c1OC`, the half-inhibitory concentration (IC50) with A549 was found to be 1.21 µM; in the assay on SGC-7901 [1], 6.12 µM; with HT-1080 it was 6.81 µM.
On the same counts, the results for `Cc1ccc(-c2nn3c(-c4ccc5c(c4)OCO5)nnc3s2)cc1` are 27.7 µM, 24 µM and 26.8 µM.
In the case of `COc1cc(C(=O)c2c[nH]c(-c3ccccc3)n2)cc(OC)c1OC`, the half-inhibitory concentration (IC50) came to 0.98 µM in the assay on A549, 0.81 µM in the assay on SGC-7901 [1] and 0.15 µM with HT-1080.
In the case of `COc1ccc(-c2nn3c(-c4ccc5c(c4)OCO5)nnc3s2)cc1[N+](=O)[O-]`, the results for the half-maximal inhibitory concentration (IC50) with A549, in the assay on SGC-7901 [1] and in the assay on HT-1080 were 32.8 µM, 37.8 µM and 30.3 µM, respectively.
Regarding `COc1ccc(-c2nn3c(-c4cc(OC)c(OC)c(OC)c4)nnc3s2)cc1N`, the concentration for half-maximal inhibition (IC50) came out at 0.029 µM in the assay with A549, 0.022 µM in the assay with SGC-7901 [1], 0.027 µM with HT-1080 and 0.77 µM in assay [7]. Moreover, the result in the assay listed under Homo sapiens, in the assay with SGC-7901 [3], with SGC-7901 [4], with SGC-7901 [5] and with SGC-7901 [6] was Active. Moreover, in the assay on SGC-7901 [2], the Activity entry is “Tde”. Also, the inhibition result in the assay filed under Sus scrofa is “Dose-dependent effect”.
In the case of `COc1ccc(-c2nnc3sc(-c4ccc(OC)c(N)c4)nn23)cc1`, the IC50 with A549 worked out at 14.9 µM; with SGC-7901 [1] it was 14.2 µM; in the assay on HT-1080, 16.4 µM.
The corresponding values for `COc1ccc(-c2cc3[nH]nc(-c4cc(OC)c(OC)c(OC)c4)n3n2)cc1[N+](=O)[O-]` are 58.2 µM, 48.3 µM and 35.6 µM.
Consider `COc1ccc(-c2cc3[nH]nc(-c4cc(OC)c(OC)c(OC)c4)n3n2)cc1`, for which the IC50 with A549 turned out to be 26.4 µM; with SGC-7901 [1], 26.8 µM; with HT-1080, 26.5 µM.
`COc1cccc(-c2nnc3sc(-c4ccc(OC)c(N)c4)nn23)c1`: the IC50 stood at 0.12 µM with A549, 0.059 µM in the assay on SGC-7901 [1] and 0.088 µM with HT-1080.
The corresponding values for `COc1ccc(-c2nn3c(-c4ccc5c(c4)OCO5)nnc3s2)cc1` are 29.7 µM, 25.6 µM and 24.5 µM.
The corresponding values for `COc1ccc(-c2nn3c(-c4ccc(OC)c(OC)c4OC)nnc3s2)cc1N` are 0.082 µM, 0.062 µM and 0.073 µM.
The corresponding values for `COc1ccc(-c2cc3[nH]nc(-c4cc(OC)c(OC)c(OC)c4)n3n2)cc1N` are 17.4 µM, 13.8 µM and 17.8 µM.
On to `COc1ccc(-c2nn3c(-c4ccc(OC)c(OC)c4OC)nnc3s2)cc1`, for which the half-inhibitory concentration (IC50) in the assay on A549 was 2.29 µM; with SGC-7901 [1], 3.75 µM; in the assay with HT-1080, 1.88 µM.
For `COc1ccc(-c2nnc3sc(-c4ccc(OC)c([N+](=O)[O-])c4)nn23)cc1`, the results for the IC50 with A549, in the assay on SGC-7901 [1] and with HT-1080 were 26.9 µM, 22.1 µM and 27.3 µM, respectively.
On the same counts, the results for `COc1cc(-c2n[nH]c3cc(-c4ccc(C)cc4)nn23)cc(OC)c1OC` are 29.3 µM, 33.5 µM and 51.3 µM.
On the same counts, the results for `COc1ccc(-c2nnc3sc(-c4ccc(OC)c([N+](=O)[O-])c4)nn23)cc1OC` are 30.4 µM, 37.7 µM and 32.8 µM.
The corresponding values for `COc1ccc(-c2nnc3sc(-c4ccc(C)cc4)nn23)c(OC)c1OC` are 0.803 µM, 0.186 µM and 0.089 µM.
On to `COc1cc(C(=O)c2csc(-c3ccccc3)n2)cc(OC)c1OC`, for which the concentration for half-maximal inhibition (IC50) was found to be 0.029 µM in the assay with A549, 0.019 µM with SGC-7901 [1] and 0.028 µM in the assay on HT-1080. The outcome in the assay filed under Homo sapiens was Active.
Turning to `COc1cccc(-c2nnc3sc(-c4ccc(OC)c([N+](=O)[O-])c4)nn23)c1`, the values for the IC50 in the assay with A549, in the assay with SGC-7901 [1] and in the assay with HT-1080 were 29.5 µM, 34.7 µM and 33 µM, respectively.
The corresponding values for `COc1ccc(-c2nn3c(-c4ccc(OC)c(OC)c4OC)nnc3s2)cc1[N+](=O)[O-]` are 33.8 µM, 32.5 µM and 35.1 µM.
Regarding `COc1ccc(-c2nn3c(-c4ccc5c(c4)OCO5)nnc3s2)cc1N`, the IC50 came out at 0.272 µM in the assay with A549, 0.057 µM in the assay with SGC-7901 [1] and 0.327 µM in the assay on HT-1080.
The corresponding values for `COc1ccc(-c2nn3c(-c4ccc(OC)c(OC)c4)nnc3s2)cc1N` are 0.522 µM, 0.083 µM and 0.339 µM.

The IC50 is the concentration that inhibits the measured activity by half. A lower IC50 goes with inhibition by little substance.
